The text below walks through data of ChEMBL document CHEMBL1129428 (J Med Chem, 1996).

Each structure is given as a SMILES string.

Series [1] has as its system Rattus norvegicus. Description: Compound was tested for anticonvulsant activity after Oral Administration into Rats by using MES screen test after 2h,dose 12.5 mg/kg; number of rats out of four which were protected. The format is functional. The method, boiled down:
(§1)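 Rats received the compound orally. […] Rats were tested in the MES screen at 0.25, 0.5, 1, 2 and 4 h. Each value is the number of rats protected out of 4. The test followed NINDS procedures.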

The test system of series [2] is Rattus norvegicus. Briefly: Compound was tested for anticonvulsant activity after Oral Administration into Rats by using MES screen test after 4h,dose 12.5 mg/kg; number of rats out of four which were protected. The format is functional. The method, boiled down: as §1
The test system of series [3] is Mus musculus. Briefly: Anticonvulsant activity after intraperitoneal injection into mice by using MES screen test after 0.5 hr. The format is functional.
The test system of series [4] is Rattus norvegicus. Description: Compound was tested for anticonvulsant activity after Oral Administration into rat by using MES screen test after 4 hr. The format is functional. Put shortly:
(§2)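 Rats dosed orally, typically at 50 mg/kg first, then mostly 12.5 mg/kg (some compounds at 30 mg/kg), and tested by maximal electroshock. Four rats per compound, scored at 0.25, 0.5, 1, 2 and 4 h as the number of rats protected out of 4.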

The subject of series [5] is Mus musculus. Description: Compound was tested for toxicity after intraperitoneal injection into mice by using toxicity screen test after 4 hr. The format is organism-based. The conditions noted are these: in vivo, ip. The method, boiled down: (§3)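 Mice injected intraperitoneally at 30, 100 and 300 mg/kg and examined 0.5 and 4 h afterwards. Each entry is the minimum dose giving activity (MES protection, scPTZ protection, or rotorod failure for neurotoxicity) in half or more of the mice. Activity is called absent if nothing occurs at 300 mg/kg.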

For series [6], the system named is Rattus norvegicus. Description: Compound was tested for anticonvulsant activity after Oral Administration into Rats by using MES screen test after 0.25h,dose 12.5 mg/kg; No activity was demonstarted. The format is functional, organism-based. Also noted: dose 12.5 mg/kg. Put shortly:
as §1

For series [7], the system named is Rattus norvegicus. Description: Anticonvulsant activity after oral administration into rats. The format is functional. Also noted: concentration or dose not given beside the values.
In series [8] the test system is Mus musculus. Briefly: Anticonvulsant activity after intraperitoneal injection into mice by using scPTZ screen test after 4 hr. The format is functional.
For series [9], the system named is Mus musculus. Briefly: Anticonvulsant activity after intraperitoneal injection into mice by using scPTZ screen after 0.5 hr. The format is functional.
The test system of series [10] is Mus musculus. Briefly: Toxicity after intraperitoneal injection into mice by using toxicity screen test after 0.5 hr. The conditions noted are these: in vivo, ip. The format is organism-based. The method, boiled down:
as §3

Series [11] in a line: Compound was tested for toxicity after oral administration in rat by using neurotoxicity screen test after 2 hr. The format is organism-based. The settings on record: in vivo. The method, boiled down: (§4)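 Rat neurotoxicity after oral dosing, observed at 0.25, 0.5, 1, 2, 4, 6, 8 and 24 h (8 h omitted for one compound).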
The test system of series [12] is Mus musculus. Briefly: Anticonvulsant activity after intraperitoneal injection into mice measured in a maximal electroshock scree (MES) screen. The format is functional.
Series [13] is described as follows: Compound was tested for […] after intraperitoneal injection into mice by using neurotoxicity screen test after 2 hr. The format is organism-based. The settings on record: mouse, in vivo, ip. The method, boiled down: (§5)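 Quantitative intraperitoneal mouse testing in the MES, scPTZ or rotorod neurotoxicity screens at the peak time given for each compound (0.25–2 h). ED50 or TD50 reported in mg/kg with 95% CI and slope (SE).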

Series [14] relates to Rattus norvegicus. Description: Compound was tested for anticonvulsant activity after Oral Administration into Rats by using MES screen test after 0.5h,dose 30 mg/kg; number of rats out of four which were protected. The format is functional. Put shortly:
as §1

Series [15] concerns Rattus norvegicus. Description: Compound was tested for anticonvulsant activity after Oral Administration into Rats by using MES screen test after 0.25h,dose 30 mg/kg; number of rats out of four which were protected. The format is functional. Put shortly:
as §1

The test system of series [16] is Rattus norvegicus. Description: Compound was tested for anticonvulsant activity after Oral Administration into Rats by using MES screen test after 1h,dose 30 mg/kg; number of rats out of four which were protected. The format is functional. Put shortly:
as §1

The nature of series [17]: Protection index = TD50/ED50 (MES). The settings on record: mouse, in vivo; read-out: PI.
Series [18] can be described thus: Compound was tested for toxicity after oral administration in rat by using neurotoxicity screen test after 4 hr. The format is organism-based. The conditions noted are these: in vivo. The method, boiled down: as §4
Series [19] has as its system Mus musculus. Briefly: Compound was tested for anticonvulsant activity after intraperitoneal injection into mice by using MES screen test after 2 hr. The format is functional. The settings on record: ip. The method, boiled down: as §5
The subject of series [20] is Rattus norvegicus. Briefly: Compound was tested for anticonvulsant activity after Oral Administration into Rats by using MES screen test after 2h,dose 30 mg/kg; number of rats out of four which were protected. The format is functional. The method, boiled down: as §1
Series [21] concerns Rattus norvegicus. Description: Compound was tested for anticonvulsant activity after Oral Administration into Rats by using MES screen test after 4h,dose 30 mg/kg; number of rats out of four which were protected. The format is functional. Put shortly: as §1
Series [22] deals with Mus musculus. Description: Compound was tested for anticonvulsant activity after intraperitoneal injection into mice by using scPTZ screen test after 2 hr. The format is functional. The conditions noted are these: ip. Put shortly: as §5
A short description of series [23]: Compound was tested for toxicity after intraperitoneal injection into mice by using neurotoxicity screen test after 2 hr. The format is organism-based. The conditions noted are these: mouse, in vivo, ip. Put shortly:
as §5

The nature of series [24]: Protection index = TD50/ED50. The format is ADME. The conditions noted are these: read-out: PI.
The subject of series [25] is Rattus norvegicus. Briefly: Compound was tested for anticonvulsant activity after Oral Administration into Rats by using MES screen test after 2h,dose 12.50 mg/kg; number of rats out of four which were protected. The format is functional. The conditions noted are these: dose 12.5 mg/kg. The method, boiled down: as §1
Series [26] has as its system Rattus norvegicus. Description: Compound was tested for anticonvulsant activity after Oral Administration into Rats by using MES screen test after 0.25h,dose 12.50 mg/kg; number of rats out of four which were protected. The conditions noted are these: dose 12.5 mg/kg. The format is functional. The method, boiled down: as §1
Series [27] deals with Rattus norvegicus. Briefly: Compound was tested for anticonvulsant activity after Oral Administration into Rats by using MES screen test after 4h,dose 12.50 mg/kg; number of rats out of four which were protected. The format is functional. The settings on record: dose 12.5 mg/kg. The method, boiled down:
as §1

Series [28] concerns Mus musculus. Briefly: Compound was tested for anticonvulsant activity after intraperitoneal injection into mice by using MES screen test after 0.5 hr. The settings on record: ip. The format is functional. Put shortly: as §3
In series [29] the test system is Rattus norvegicus. Briefly: Compound was tested for anticonvulsant activity after Oral Administration into Rats by using MES screen test after 1h,dose 12.50 mg/kg; number of rats out of four which were protected. The format is functional. The settings on record: dose 12.5 mg/kg. Put shortly: as §1
Series [30] concerns Rattus norvegicus. Description: Compound was tested for anticonvulsant activity after Oral Administration into Rats by using MES screen test after 0.5h,dose 12.50 mg/kg; number of rats out of four which were protected. The format is functional. The settings on record: dose 12.5 mg/kg. Put shortly:
as §1

A short description of series [31]: Compound was tested for toxicity after intraperitoneal injection into mice by using neurotoxicity screen test after 1 hr. The conditions noted are these: mouse, in vivo, ip. The format is organism-based. Put shortly: as §5
In series [32] the test system is Mus musculus. Description: Compound was tested for anticonvulsant activity after intraperitoneal injection into mice by using scPTZ screen test after 1 hr. The format is functional. The settings on record: ip. Put shortly: as §5
Series [33] in a line: Partition coefficient (logP). The format is physicochemical. The settings on record: octanol/water. The method, boiled down: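 Partition between 1-octanol and buffer at pH 7.4, with solutions prepared in 1-octanol before buffer is added. Quantified by UV, using λmax and ε values measured in 1-octanol.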
Series [34] has as its system Rattus norvegicus. Description: Compound was tested for anticonvulsant activity after Oral Administration into Rats by using MES screen test after 1h,dose 12.5 mg/kg; number of rats out of four which were protected. The format is functional. Put shortly: as §1
Series [35] relates to Mus musculus. Briefly: Compound was tested for anticonvulsant activity after intraperitoneal injection into mice by using MES screen test after 1 hr. The format is functional. The conditions noted are these: ip. Put shortly:
as §5

Series [36] has as its system Rattus norvegicus. Briefly: Compound was tested for anticonvulsant activity after Oral Administration into Rats by using MES screen test after 0.25h,dose 12.5 mg/kg; number of rats out of four which were protected. The format is functional. The method, boiled down: as §1
Series [37] has as its system Rattus norvegicus. Briefly: Compound was tested for anticonvulsant activity after Oral Administration into rat by using MES screen test after 2 hr. The format is functional. Put shortly: as §2

For `NC(=O)N/N=C/c1ccc(Oc2c(F)cccc2F)cc1`, the Activity is 4 in the series with Rattus norvegicus [1], 4 in the series on Rattus norvegicus [2], “No activity” with Rattus norvegicus [6] and 2 with Rattus norvegicus [7]. Also, the Dose in the series on Mus musculus [3] came out at 30 mg/kg; with Mus musculus [5], 300 mg/kg; in the series with Mus musculus [8], 300 mg/kg; in the series on Mus musculus [9], 300 mg/kg; with Mus musculus [10], 300 mg/kg; in the series on Mus musculus [12], 30 mg/kg. Moreover, it took a dose of 5.53 mg/kg to reach the 50% effect level in the series with Rattus norvegicus [4] (ED50). Also, the TD50 at 2 h in series [11] was > 500 mg/kg; in [13], 125 mg/kg.
`C/C(=N/NC(N)=O)c1ccc(Oc2ccc(Cl)cc2)cc1`: the Activity with Rattus norvegicus [14] was 4; with Rattus norvegicus [15] it was 3; in the series with Rattus norvegicus [16], 4; with Rattus norvegicus [20], 4; in the series with Rattus norvegicus [21], 4. For the same molecule, the Dose with Mus musculus [3] stood at 30 mg/kg; in the series on Mus musculus [5], 100 mg/kg; in the series with Mus musculus [8] it was 30 mg/kg; with Mus musculus [10] it was 300 mg/kg; in the series on Mus musculus [12], 30 mg/kg. For the same molecule, the 50% effective dose (ED50) stood at 2.92 mg/kg with Rattus norvegicus [4], 9.14 mg/kg in the series with Mus musculus [19] and 34.4 mg/kg with Mus musculus [22]. Also, the selectivity ratio amounted to 8.37 in series [17] and 2.23 in [24]. The TD50 at 4 h in series [18] is < 500 mg/kg. In series [23], this molecule showed a TD50 at 2 h of 76.5 mg/kg.
Turning to `NC(=O)N/N=C/c1ccc(Oc2cc(F)cc(F)c2)cc1`, the Dose was found to be 30 mg/kg with Mus musculus [3]; 300 mg/kg in the series on Mus musculus [5]; 100 mg/kg with Mus musculus [9]; 300 mg/kg with Mus musculus [10]; 30 mg/kg in the series with Mus musculus [12]. The Activity in the series with Rattus norvegicus [25] was determined as 4; with Rattus norvegicus [26], 1; in the series on Rattus norvegicus [27], 4; in the series on Rattus norvegicus [29], 4; in the series on Rattus norvegicus [30], 3. Further, it took a dose of 12.3 mg/kg to reach the 50% effect level in the series with Mus musculus [28] (ED50). Moreover, in series [17], the selectivity ratio is 5.58. In series [31], this molecule registered a TD50 at 1 h of 68.8 mg/kg.
As to `NC(=O)N/N=C/c1ccc(Sc2ccc(F)cc2)cc1`, the Activity in the series with Rattus norvegicus [1] stood at 4; in the series with Rattus norvegicus [2], 4; with Rattus norvegicus [34], 4; with Rattus norvegicus [7], 3; in the series with Rattus norvegicus [36], 1. Besides, the values for the ED50 in the series with Mus musculus [32], with Mus musculus [35] and in the series with Rattus norvegicus [37] were > 120 mg/kg, 12.4 mg/kg and 4.98 mg/kg, respectively. In series [33], this molecule yielded a logP of 2.8. For the same molecule, the Dose came out at 30 mg/kg in the series on Mus musculus [3]; 100 mg/kg in the series with Mus musculus [5]; 30 mg/kg in the series with Mus musculus [9]; 300 mg/kg in the series on Mus musculus [10]; 30 mg/kg in the series on Mus musculus [12]. For the same molecule, the TD50 at 4 h in [18] amounted to 183 mg/kg. The same molecule yielded a TD50 at 2 h in series [23] of 88 mg/kg.
